# ARFGAP1 inhibitor: inhibits rat ARF GTPase activating protein 1; inhibition, % at 16.5 µM; AID 651572; Arfgap1-stimulated ARF1 GTP hydrolysis, GDP FP detection; hit rate 0.26% among 360,000;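 active = inhibition above a per-plate limit, mean inhibition of low control wells plus 3 SD, cut at about 25% in these data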;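 note: 0% = DMSO wells with enzyme and 100% = wells lacking Arfgap1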
#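 system = rat Arfgap1 catalytic domain, aa 1-136 | technique = FP, GDP Alexa 633 tracer displaced from anti-GDP antibody, 620/688 nm | compound = one concentration, 16.5 µM, DMSO 1.26% | medium = HEPES-based buffer, pH 7.5 | timing = compound-enzyme preincubation 20 min, reaction 120 min, detection 60 min, 25 °C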
# esBAF inh: SWI/SNF esBAF complex inhibition; reporter increase, % at 12.5 µM; mouse ES cells, Bmi1-luciferase knock-in reporter, 24 h; 100% = twice the neutral-well signal; AID 602393; hit rate 2% among 350,000; in the data active = activation above about 40%; inconclusive = no clear call, values can overlap the other calls;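 note: 0% = median of the plate's neutral control wells and 100% = double that signal; a rise in the Bmi1 reporter signal indicates esBAF inhibition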
# SMARCA2 activ: SMARCA2 function activation, primary screen. MG213 cells, MMTV-luciferase reporter, dexamethasone, overnight. activation, % at 9.1 µM. hit rate 1% among 370,000; in the data active = activation above about 7.8%;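 note: 0% = vehicle wells and 100% = reference activator wells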
# ASAP1 GAP inh: blocks human ASAP1-stimulated Arf1 GTP hydrolysis. inhibition, % at 16.5 µM. GDP FP detection. Q9ULH1. hit rate 0.19% among 360,000; in the data active = inhibition above about 25%;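 note: 0% = vehicle with enzyme and substrate and 100% = no enzyme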
# Target sequence (Q9ULH1 325-724 limits assumed): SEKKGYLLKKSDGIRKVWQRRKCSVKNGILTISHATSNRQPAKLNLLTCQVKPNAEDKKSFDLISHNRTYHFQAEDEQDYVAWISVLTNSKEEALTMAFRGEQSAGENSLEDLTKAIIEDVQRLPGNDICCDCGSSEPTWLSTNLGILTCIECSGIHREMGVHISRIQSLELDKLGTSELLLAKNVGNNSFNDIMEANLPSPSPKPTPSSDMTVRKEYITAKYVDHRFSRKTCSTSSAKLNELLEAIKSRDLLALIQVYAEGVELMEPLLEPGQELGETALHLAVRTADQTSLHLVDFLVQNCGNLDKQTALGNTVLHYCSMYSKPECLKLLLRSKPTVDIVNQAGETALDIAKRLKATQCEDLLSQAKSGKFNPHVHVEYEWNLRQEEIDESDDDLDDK
# SMARCA2 act conf: SMARCA2 activation, confirmation screen; activation, % at 9.1 µM; AID 652260; hit rate 30% among 3,500; shares compounds with SMARCA2 activ; MG213 cells, MMTV-luciferase with dexamethasone, luminescence, overnight; MG213 cells expressing E1A, Rb sequestered; DMSO wells 0%, reference activator 100%;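 active = activation above its plate's cutoff, the mean activation of tested wells plus 3 SD, cut at about 7.9% in these data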
# VP16 Luc act: GAL4-VP16 reporter activation counter-screen | activation, % at 9.1 µM | HEK293 GAL4-VP16 pG5luc reporter, luciferase luminescence; scaled: DMSO wells 0%, SAHA wells 100% | hit rate 41% among 3,500 | shares compounds with SMARCA2 activ;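 active = activation above the solvent-only control well mean plus 3 SD, averaged across control plates, cut at about 5.2% in these data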
# * = called active by the depositor; ? = inconclusive; . = no result given. Rows were chosen to be rich in hits. Some 2.6% of all compounds tested hit in one or more screens of this group.
SMILES,ARFGAP1 inhibitor,esBAF inh,SMARCA2 activ,ASAP1 GAP inh,SMARCA2 act conf,VP16 Luc act
O=C(NC(=S)Nc1ccccn1)c1ccco1,4,.,8.8*,-2,12*,8.6*
CCC(=O)N(C)C[C@@H]1Oc2cc(C#CC(C)C)ccc2S(=O)(=O)N([C@@H](C)CO)C[C@H]1C,.,0,.,.,.,.
O=C(Nc1ccc(OCC(F)(F)C(F)F)c(C(F)(F)F)c1)c1ccc(Cl)cc1,10,-28,-8,1,.,.
O=C(c1ccco1)N1CCN(Cc2c(F)cccc2Cl)CC1,7,45*,8.8*,2,7,7.9*
CS(=O)(=O)N1C[C@H](O)COC[C@H]2O[C@@H](CC(=O)NC3Cc4ccccc4C3)CC[C@@H]21,.,-7,.,.,.,.
Nc1nc2nn(-c3ccccc3)nc2c(=O)[nH]1,2,-22,5,11,.,.
O=C(C[C@H]1CC[C@@H](NC(=O)NC2CCCCC2)[C@H](CO)O1)NCc1ccccc1,.,1,.,.,.,.
O=[N+]([O-])c1cccnc1NCCc1c[nH]c2ccccc12,17,?,8.8*,-8,13*,8.4*
CCOC(=O)CSC1=NC(=O)/C(=C\c2ccc(Cl)cc2)S1,-2,12,9.3*,12,5,4
Cc1ccn2cc(-c3cccc(NC(=O)c4cccs4)c3)nc2c1,11,.,3,8,.,.
COc1ccc(-c2cn(CCC(=O)O)c(-c3ccncc3)n2)cc1,5,-1,0,2,.,.
COc1ccccc1NC(=S)N(CCCN(C)C)Cc1cc2cc3c(cc2[nH]c1=O)OCO3,0,.,8.0*,8,-1,0
Cc1ccc(-n2ncc3c2ncn2c(C)nnc32)cc1C,10,39,9.0*,3,6,10*
COc1cccc(NC(=O)N2C[C@H](O)COC[C@H]3O[C@@H](CC(=O)NCc4ccccc4F)CC[C@@H]32)c1,.,2,.,.,.,.
c1ccc(-c2ccc3c(n2)CCCN3Cc2ccccn2)cc1,12,.,8.9*,-11,3,8.7*
Fc1ccc(-c2nc3ccc(Cl)cn3c2Cc2ccccc2)cc1,-6,13,-2,2,.,.
O=C(O)c1cccc(NC2=Nc3cccc4cccc2c34)c1,6,26,9.9*,7,10*,9.4*
CNC(=O)CSc1nc(SC)ns1,2,.,5,4,.,.
CN1CCN(Cc2nc3ccccc3c(=O)n2Cc2nc(-c3ccc([N+](=O)[O-])cc3)cs2)CC1,4,.,17*,-4,44*,2
CC1CCCCN1C(=O)c1cc(-c2ccc3c(c2)OCO3)on1 (stereo not drawn),3,31,9.2*,2,6,12*
N/C(=N\OC(=O)c1ccc2c(c1)OCO2)c1ccc(Cl)cc1,-4,28,8.9*,4,10*,6.8*
C[C@H](O)C#Cc1cnc2c(c1)C(=O)N([C@H](C)CO)C[C@H](C)[C@@H](CN(C)Cc1cccc(F)c1)O2,.,-1,.,.,.,.
COc1ccc(S(=O)(=O)N[C@@H]2C=C[C@@H](CC(=O)NCCc3ccncc3)O[C@H]2CO)cc1,.,1,.,.,.,.
N#Cc1ccc2sn(-c3ccccc3)c(=O)c2c1,-5,32,12*,-3,7.9*,11*
C[C@@H]1CN([C@H](C)CO)C(=O)c2cccc(NS(C)(=O)=O)c2O[C@H]1CN(C)S(=O)(=O)c1ccccc1,.,2,.,.,.,.
SMILES,ARFGAP1 inhibitor,esBAF inh,SMARCA2 activ,ASAP1 GAP inh,SMARCA2 act conf,VP16 Luc act
CC(C)c1ccc(/C=N/NC(=O)c2c(Cl)cnn2C)cc1,10,.,11*,-4,15*,4
CCC(=O)Nc1ccc2c(c1)OC[C@@H](C)N(C(=O)CC)C[C@H](C)[C@@H](OC)CN(C)C2=O,.,-2,.,.,.,.
O=C(COc1ccc(/C=N/NC(=O)c2ccncc2)cc1)Nc1ccccc1,-3,1,2,3,.,.
CC(=O)N1CCN(c2ccc(NC(=O)c3cccc(Cl)c3Cl)cc2)CC1,19,-2,-1,3,.,.
Cc1ccc(C)c(N2CCN(c3cnn(-c4nc5ccccc5s4)c(=O)c3Cl)CC2)c1,-5,6,9.3*,9,4,6.5*
Cn1c(/C=C/c2ccccc2)nc2ccccc21,12,.,8.9*,2,5,7.8*

# Screens: PubChem BioAssay, several laboratories
